The source made the active and inactive calls. The rule behind the calls is not given here.
How the values were obtained:
[1] = Cytotoxicity against HEK293 cells assessed as inhibition of cell growth incubated for 72 hrs by MTT assay; assay type: toxicity, cell-based; conditions: human
Outline: (§1)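 MTT assay in human tumour lines SW480 (colon), A549 (lung adenocarcinoma), MCF7 and MDA-MB-231 (breast), in non-tumorigenic breast MCF10A, and in human embryonic kidney Hek293 as non-tumour reference. Compounds tested at several concentrations for 72 h; IC50 derived from dose-response and given as mean ± error. Cisplatin as reference.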

SW480 = experiment: Antiproliferative activity against human SW480 cells assessed as inhibition of cell growth incubated for 72 hrs by MTT assay; assay type: functional, cell-based; conditions: SW480, 72 h; outline: as §1
A549 = experiment: Antiproliferative activity against human A549 cells assessed as inhibition of cell growth incubated for 72 hrs by MTT assay; assay type: functional, cell-based; conditions: A549, 72 h; outline: as §1
[2] = Antiproliferative activity against human SW182 cells assessed as inhibition of cell growth at 2.5 to 2 mM incubated for 24 hrs by MTT assay relative to control; assay type: functional; set-up: scale not given: the % may be the effect or the level left; conditions: dose 2.5-2 mM, at 2 to 2.5 mM
[3] = Antiproliferative activity against human H199 cells assessed as inhibition of cell growth at 2.5 to 2 mM incubated for 24 hrs by MTT assay relative to control; assay type: functional; set-up: scale not given: the % may be the effect or the level left; conditions: dose 2.5-2 mM, at 2 to 2.5 mM
MCF7 [4] = experiment: Downregulation of LYPLA2 gene expression in human MCF7 cells at IC50 concentration incubated for 72 hrs by RT-PCR analysis; assay type: functional, cell-based
Outline: (§2)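 mRNA levels measured by qPCR in MCF7, MDA-MB-231 and MCF10A breast cells after compound treatment, against DMSO-treated vehicle control. LYPLA2 expression given as a ratio to GAPDH. Statistics by Brown-Forsythe and Welch ANOVA with Dunnett T3 correction; p < 0.05 and p < 0.01 marked.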

MCF-10A [5] = experiment: Antiproliferative activity against human MCF-10A cells assessed as inhibition of cell growth incubated for 72 hrs by MTT assay; assay type: functional, cell-based; outline: as §1
MDA-MB-231 [6] = experiment: Antiproliferative activity against human MDA-MB-231 cells assessed as inhibition of cell growth incubated for 72 hrs by MTT assay; assay type: functional, cell-based; conditions: MDA-MB-231, 72 h; outline: as §1
MDA-MB-231 [7] = experiment: Downregulation of LYPLA2 gene expression in human MDA-MB-231 cells at IC50 concentration incubated for 72 hrs by RT-PCR analysis; assay type: functional, cell-based; outline: as §2
MCF7 [8] = experiment: Antiproliferative activity against human MCF7 cells assessed as inhibition of cell growth incubated for 72 hrs by MTT assay; assay type: functional, cell-based; conditions: MCF7, 72 h; outline: as §1
MCF7 [9] = experiment: Downregulation of EP300 gene expression in human MCF7 cells at IC50 concentration incubated for 72 hrs by RT-PCR analysis; assay type: functional, cell-based
MDA-MB-231 [10] = experiment: Downregulation of EP300 gene expression in human MDA-MB-231 cells at IC50 concentration incubated for 72 hrs by RT-PCR analysis; assay type: functional, cell-based
MCF-10A [11] = experiment: Downregulation of LYPLA2 gene expression in human MCF-10A cells at IC50 concentration incubated for 72 hrs by RT-PCR analysis; assay type: functional, cell-based; outline: as §2

SMILES	IC50 at 72 h [1]	IC50 (SW480)	IC50 (A549)	also measured
O=C1N(Cc2cn(Cc3ccccc3)nn2)c2ccccc2[C@]1(O)c1ccc2ccccc2c1	14 µM	8.7 µM	23.5 µM	
O=C1N(Cc2cn(Cc3ccccc3)nn2)c2ccccc2[C@]1(O)c1ccc(F)cc1	53.5 µM	32.1 µM	77.3 µM	
COc1ccc([C@@]2(O)C(=O)N(Cc3cn(Cc4ccccc4)nn3)c3ccccc32)cc1	38 µM	36.6 µM	95.9 µM	
O=C1N(Cc2cn(Cc3ccccc3)nn2)c2ccccc2[C@]1(O)c1ccsc1	64 µM	29.5 µM	> 100 µM	
O=C(Cn1cc(CN2C(=O)C(=O)c3ccccc32)nn1)Nc1nc2ccccc2s1				Activity [2]: >50%; Activity [3]: >50%
O=C1N(Cc2cn(Cc3ccccc3)nn2)c2ccccc2[C@@]1(O)c1ccccc1	> 100 µM	62.4 µM	> 100 µM	
CCCCn1cc(CN2C(=O)[C@](O)(c3ccccc3)c3ccccc32)nn1	> 100 µM	> 100 µM	> 100 µM	
O=C1N(Cc2cn(Cc3ccccc3)nn2)c2ccc(Br)cc2[C@]1(O)c1ccccc1	36.1 µM	28.7 µM	65.9 µM	Activity (MCF7 [4]): Active; IC50 (MCF-10A [5]): 1020 nM; IC50 (MDA-MB-231 [6]): 1410 nM; Activity (MDA-MB-231 [7]): Active; IC50 (MCF7 [8]): 1490 nM
CS(=O)(=O)c1ccc2nc(NC(=O)Cn3cc(CN4C(=O)C(=O)c5ccccc54)nn3)sc2c1				Activity [2]: >50%; Activity [3]: >50%
O=C1C(=O)N(Cc2cn(Cc3ccccc3)nn2)c2ccccc21	63.7 µM	32.2 µM	54.7 µM	Activity (MCF7 [9]): Active; Activity (MDA-MB-231 [10]): Active; IC50 (MCF-10A [5]): 1800 nM; IC50 (MDA-MB-231 [6]): 2950 nM; IC50 (MCF7 [8]): 1390 nM
O=C1N(Cc2cn(Cc3ccccc3)nn2)c2ccccc2[C@@]1(O)c1cccc(O)c1	33.7 µM	31.8 µM	> 100 µM	
COc1ccc([C@]2(O)C(=O)N(Cc3cn(Cc4ccccc4)nn3)c3ccccc32)cc1	> 100 µM	75.8 µM	> 100 µM	
O=C1N(Cc2cn(Cc3ccccc3)nn2)c2ccc(Br)cc2[C@@]1(O)c1ccccc1	87.3 µM	18.9 µM	29.3 µM	IC50 (MCF-10A [5]): 1100 nM; IC50 (MDA-MB-231 [6]): 1620 nM; IC50 (MCF7 [8]): 2040 nM
O=C1N(Cc2cn(Cc3ccccc3)nn2)c2ccccc2[C@@]1(O)c1ccsc1	46.4 µM	62.5 µM	98 µM	
O=C1N(Cc2cn(Cc3ccccc3)nn2)c2ccccc2[C@@]1(O)c1ccc2ccccc2c1	12.4 µM	9.9 µM	28.3 µM	Activity (MCF-10A [11]): Active; IC50 (MCF-10A [5]): 1330 nM; IC50 (MDA-MB-231 [6]): 3100 nM; Activity (MDA-MB-231 [7]): Active; IC50 (MCF7 [8]): 1750 nM
CC(C)[C@@H]1CC[C@@H](C)C[C@@H]1n1cc(CN2C(=O)C3(OCCO3)c3ccccc32)nn1	> 100 µM	> 100 µM	> 100 µM	
O=C1N(Cc2cn(Cc3ccccc3)nn2)c2ccccc2[C@]1(O)c1ccccc1	> 100 µM	75.3 µM	> 100 µM	
O=C1N(Cc2cn(Cc3ccccc3)nn2)c2ccccc2[C@@]1(O)c1ccc(F)cc1	50.3 µM	28.2 µM	72.1 µM	
Cc1ccc2nc(NC(=O)Cn3cc(CN4C(=O)C(=O)c5ccccc54)nn3)sc2c1				Activity [2]: >50%; Activity [3]: >50%
Cc1ccc([C@]2(O)C(=O)N(Cc3cn(Cc4ccccc4)nn3)c3ccccc32)cc1	> 100 µM	> 100 µM	> 100 µM	
Cc1ccc2c(c1)C(=O)C(=O)N2Cc1cn(Cc2ccccc2)nn1	26.9 µM	26.6 µM	41.5 µM	Activity (MCF7 [9]): Active; Activity (MDA-MB-231 [10]): Active; IC50 (MCF-10A [5]): 1540 nM; IC50 (MDA-MB-231 [6]): 2400 nM; IC50 (MCF7 [8]): 1500 nM
CCCCn1cc(CN2C(=O)[C@@](O)(c3ccccc3)c3ccccc32)nn1	> 100 µM	> 100 µM	> 100 µM	
CC(C)[C@@H]1CC[C@@H](C)C[C@@H]1n1cc(CN2C(=O)C(=O)c3ccccc32)nn1	23.1 µM	8.9 µM	53.8 µM	Activity (MCF7 [9]): Active; Activity (MDA-MB-231 [10]): Active; IC50 (MCF-10A [5]): 1080 nM; IC50 (MDA-MB-231 [6]): 1790 nM; IC50 (MCF7 [8]): 1340 nM

Reference: ChEMBL document CHEMBL5108040, “N-1,2,3-Triazole-isatin derivatives: anti-proliferation effects and target identification in solid tumour cell lines” (RSC Med Chem, 2022)
